From ChEMBL document CHEMBL1145814, “Antiretroviral activity of semisynthetic derivatives of glycopeptide antibiotics” (J Med Chem, 2003)
Converted amounts (≈) assume the structure as drawn.

Experiments:
Mus musculus [1] = organism: Mus musculus; test: Effective concentration of compound required to protect C3H/3T3 embryo murine fibroblasts against the MSV induced transformation; type: functional, organism-based; conditions: Mus musculus, C3H/3T3
How it was run: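 Monolayer murine embryo fibroblast C3H/3T3 cultures were infected with Moloney murine sarcoma virus at 75 focus-forming units and cultured with test compound. Transformation was examined microscopically on day 6 postinfection. EC50 is the concentration protecting cells against MSV-induced transformation by 50%.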

Mus musculus [2] = organism: Mus musculus; test: Minimal inhibitory concentration required to cause a microscopic detectable alteration of C3H/3T3 embryo murine fibroblast cell morphology; type: functional
How it was run: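 Uninfected C3H/3T3 murine embryo fibroblast cultures were exposed to test compound and checked microscopically for changes in cell morphology. The MIC is the concentration causing a microscopically detectable alteration of morphology.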

CCRF-CEM = test: Inhibitory concentration against proliferation of human T-lymphocytic (CEM) cells; type: functional, cell-based; conditions: Homo sapiens, CCRF-CEM
How it was run: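 (5–7.5) × 10^4 cells per well were incubated with test compound at 37 °C in a humidified CO2 atmosphere. L1210 murine leukemia cells grew for 48 h, and CEM and Molt4/clone 8 human lymphocytes grew for 72 h. Cells were then counted with a Coulter counter. IC50 is the concentration inhibiting proliferation by 50%.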

[3] = tested on: Human immunodeficiency virus 2; test: Concentration required to protect human T-lymphocytic cells against the cytopathogenicity of HIV-2; type: functional, organism-based; conditions: Human immunodeficiency virus 2
[4] = tested on: Human immunodeficiency virus 1; test: Effective concentration of compound required to protect human T-lymphocytic cells against the cytopathogenicity of HIV-1; type: functional, organism-based; conditions: Human immunodeficiency virus 1

Row | Structure (SMILES) | IC50 (CCRF-CEM) [µM] | EC50 [3] [µM] | EC50 [4] [µM] | EC50 (Mus musculus [1]) [µM] | MIC (Mus musculus [2]) [µM]
1 | CN[C@H](CC(C)C)C(=O)N[C@H]1C(=O)N[C@@H](CC(N)=O)C(=O)N[C@H]2C(=O)N[C@H]3C(=O)N[C@H](C(=O)N[C@H](C(=O)O)c4cc(O)cc(O)c4-c4cc3ccc4O)[C@H](O)c3ccc(c(Cl)c3)Oc3cc2cc(c3O[C@@H]2O[C@H](CO)[C@@H](O)[C@H](O)[C@H]2O[C@H]2C[C@](C)(NCc3ccc(-c4ccc(Cl)cc4)cc3)C(O)[C@H](C)O2)Oc2ccc(cc2Cl)[C@H]1O (some centres not stated) [listing 1 of 2 here] |  |  |  | 7.7 | 
2 | CN[C@H](CC(C)C)C(=O)N[C@H]1C(=O)N[C@@H](CC(N)=O)C(=O)N[C@H]2C(=O)N[C@H]3C(=O)N[C@H](C(=O)N[C@H](C(=O)O)c4cc(O)cc(O)c4-c4cc3ccc4O)[C@H](O)c3ccc(c(Cl)c3)Oc3cc2cc(c3O[C@@H]2O[C@H](CO)[C@@H](O)[C@H](O)[C@H]2O[C@H]2C[C@](C)(NCc3ccc(-c4ccc(Cl)cc4)cc3)C(O)[C@H](C)O2)Oc2ccc(cc2Cl)[C@H]1O (some centres not stated) [listing 2 of 2 here] |  |  |  |  | > 25
3 | CN[C@H](CC(C)C)C(=O)N[C@H]1C(=O)N[C@@H](CC(N)=O)C(=O)N[C@H]2C(=O)N[C@H]3C(=O)N[C@H](C(=O)N[C@H](C(=O)NCc4ccc(-c5ccc(Cl)cc5)cc4)c4cc(O)cc(O)c4-c4cc3ccc4O)[C@H](O)c3ccc(c(Cl)c3)Oc3cc2cc(c3O[C@@H]2O[C@H](CO)[C@@H](O)[C@H](O)[C@H]2O[C@H]2C[C@](C)(N)C(O)[C@H](C)O2)Oc2ccc(cc2Cl)[C@H]1O (some centres not stated) [listing 1 of 2 here] |  |  |  | > 2 | 
4 | CN[C@H](CC(C)C)C(=O)N[C@H]1C(=O)N[C@@H](CC(N)=O)C(=O)N[C@H]2C(=O)N[C@H]3C(=O)N[C@H](C(=O)N[C@H](C(=O)NCc4ccc(-c5ccc(Cl)cc5)cc4)c4cc(O)cc(O)c4-c4cc3ccc4O)[C@H](O)c3ccc(c(Cl)c3)Oc3cc2cc(c3O[C@@H]2O[C@H](CO)[C@@H](O)[C@H](O)[C@H]2O[C@H]2C[C@](C)(N)C(O)[C@H](C)O2)Oc2ccc(cc2Cl)[C@H]1O (some centres not stated) [listing 2 of 2 here] |  |  |  |  | 20 (≈ 33 µg/mL)
5 | NC(=O)C[C@@H]1NC(=O)C(N)C(O)c2ccc(c(Cl)c2)Oc2cc3cc(c2O)Oc2ccc(cc2)C(O)C2NC(=O)C(NC(=O)C3NC1=O)c1ccc(O)c(c1)-c1c(O)cc(O)cc1[C@H](C(=O)O)NC2=O (some centres not stated) | > 250 | > 250 | 115 | > 100 | > 100

More lines, main results first:

Row | IC50 (CCRF-CEM) [µM] | EC50 [3] [µM] | EC50 [4] [µM] | Structure (SMILES) | EC50 (Mus musculus [1]) [µM] | MIC (Mus musculus [2]) [µM]
6 | > 250 | 8 | 12 | O=C(NC1C(=O)NC2Cc3ccc(c(Cl)c3)Oc3cc4cc(c3O)Oc3ccc(cc3Cl)C(O)C3NC(=O)C(NC(=O)C4NC(=O)C(NC2=O)c2cc(O)cc(c2)Oc2cc1ccc2O)c1ccc(O)c(c1)-c1c(O)cc(O)cc1[C@H](C(=O)O)NC3=O)OCc1ccccc1 (some centres not stated) | 11 | > 100
7 | 220 | 8 | 6 | O=C1NC2C(=O)NC3C(=O)NC4C(=O)NC(C(=O)N[C@@H](C(=O)O)c5cc(O)cc(O)c5-c5cc4ccc5O)C(O)c4ccc(c(Cl)c4)Oc4cc3cc(c4O)Oc3ccc(cc3Cl)CC1NC(=O)C(/N=C(\S)Nc1ccccc1)c1ccc(O)c(c1)Oc1cc(O)cc2c1 (some centres not stated) | 7.5 | 100 (≈ 133 µg/mL)
8 | 21 | 5.8 | 2.6 | CCCCCCCCCCNC(=O)[C@@H]1NC(=O)C2NC(=O)C(NC(=O)C3NC(=O)C4NC(=O)C(Cc5ccc(c(Cl)c5)Oc5cc3cc(c5O)Oc3ccc(cc3Cl)C2O)NC(=O)C(N)c2ccc(O)c(c2)Oc2cc(O)cc4c2)c2ccc(O)c(c2)-c2c(O)cc(O)cc21 (some centres not stated) |  | 
9 | > 250 | 40 | 22 | NC(=O)CC1NC(=O)C(N)C(O)c2ccc(c(Cl)c2)Oc2cc3cc(c2O)Oc2ccc(cc2)C(O)C2NC(=O)C(NC(=O)C3NC1=O)c1ccc(O)c(c1)-c1c(cc(O)c(CNC3C4CC5CC(C4)CC3C5)c1O)[C@H](C(=O)O)NC2=O (some centres not stated) | 47 | > 100
10 | 60 | 6 | 2.5 | CCCCCCCCCCCCCCCCCCNCc1c(O)cc2c(c1O)-c1cc(ccc1O)C1NC(=O)C3NC(=O)C4NC(=O)C(Cc5ccc(c(Cl)c5)Oc5cc3cc(c5O)Oc3ccc(cc3Cl)C(O)C(NC1=O)C(=O)N[C@H]2C(=O)NC)NC(=O)C(N)c1ccc(O)c(c1)Oc1cc(O)cc4c1 (some centres not stated) | 4.7 | 100 (≈ 149 µg/mL)
